Measured values reported in ChEMBL document CHEMBL3352363, “1,4-disubstituted-[1,2,3]triazolyl-containing analogues of MT-II: design, synthesis, conformational analysis, and biological activity” (J Med Chem, 2014).
Where a SMILES comes first, the peptide text is derived from it. Bridges are numbered along the chain shown (N, C = ends). Triazole bridges read from a SMILES are 1,4-linked. [ ]: non-standard residue; d: D form. Lys(N3) = [N-]=[N+]=NCCCC[C@H](N)C(=O)O; Nle = CCCC[C@H](N)C(=O)O; Pra = C#CC[C@H](N)C(=O)O

What was measured:
Type in all cases: functional, cell-based
[1] = target: Melanocortin receptor 3 (Mus musculus, UniProt P33033); experiment: Activity at mouse MC3R expressed in HEK293 cells assessed as cAMP accumulation by CRE/beta-galactosidase reporter gene assay
Sequence of Melanocortin receptor 3 (P33033 whole entry): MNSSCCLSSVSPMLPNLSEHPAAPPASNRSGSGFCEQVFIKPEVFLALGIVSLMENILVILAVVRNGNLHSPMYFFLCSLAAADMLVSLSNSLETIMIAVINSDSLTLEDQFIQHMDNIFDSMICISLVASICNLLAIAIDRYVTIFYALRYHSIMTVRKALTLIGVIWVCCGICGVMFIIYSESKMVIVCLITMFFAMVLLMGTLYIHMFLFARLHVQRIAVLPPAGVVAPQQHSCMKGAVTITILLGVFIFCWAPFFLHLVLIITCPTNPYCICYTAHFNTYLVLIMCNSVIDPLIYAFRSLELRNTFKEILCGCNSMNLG
Procedure, shortened: (§1)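 Stably transfected HEK-293 cells transiently transfected with 4 μg CRE/β-galactosidase reporter, 5000–15000 cells plated on collagen-treated wells overnight. Lysates frozen −80 °C; ONPG substrate at 37 °C, OD405 normalized to protein (OD595).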

[2] = target: Melanocyte-stimulating hormone receptor (Mus musculus, UniProt Q01727); experiment: Activity at mouse MC1R expressed in HEK293 cells assessed as cAMP accumulation by CRE/beta-galactosidase reporter gene assay; procedure, shortened: as §1
Sequence of Melanocyte-stimulating hormone receptor (Q01727 whole entry): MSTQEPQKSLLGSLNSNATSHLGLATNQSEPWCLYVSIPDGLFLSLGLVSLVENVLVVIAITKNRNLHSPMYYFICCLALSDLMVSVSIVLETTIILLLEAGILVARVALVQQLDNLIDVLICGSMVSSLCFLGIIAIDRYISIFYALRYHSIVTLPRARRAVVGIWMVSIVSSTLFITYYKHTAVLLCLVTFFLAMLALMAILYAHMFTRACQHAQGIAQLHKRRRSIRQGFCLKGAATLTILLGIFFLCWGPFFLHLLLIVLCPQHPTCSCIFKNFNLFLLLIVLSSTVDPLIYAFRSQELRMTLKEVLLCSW

[3] = target: Melanocortin receptor 4 (Mus musculus, UniProt P56450); experiment: Activity at mouse MC4R expressed in HEK293 cells assessed as cAMP accumulation by CRE/beta-galactosidase reporter gene assay; procedure, shortened: as §1
Sequence of Melanocortin receptor 4 (P56450 whole entry): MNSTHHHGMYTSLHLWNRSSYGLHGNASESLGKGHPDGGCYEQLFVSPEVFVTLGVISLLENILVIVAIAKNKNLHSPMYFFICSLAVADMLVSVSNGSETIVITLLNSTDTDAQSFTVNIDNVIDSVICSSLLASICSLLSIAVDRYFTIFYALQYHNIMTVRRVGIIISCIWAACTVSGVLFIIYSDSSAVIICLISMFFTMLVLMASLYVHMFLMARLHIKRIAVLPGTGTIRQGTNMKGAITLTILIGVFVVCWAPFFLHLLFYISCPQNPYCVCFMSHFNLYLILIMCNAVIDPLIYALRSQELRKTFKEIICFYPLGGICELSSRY

[4] = target: Melanocortin receptor 5 (Mus musculus, UniProt P41149); experiment: Activity at mouse MC5R expressed in HEK293 cells assessed as cAMP accumulation by CRE/beta-galactosidase reporter gene assay; procedure, shortened: as §1
Sequence of Melanocortin receptor 5 (P41149 whole entry): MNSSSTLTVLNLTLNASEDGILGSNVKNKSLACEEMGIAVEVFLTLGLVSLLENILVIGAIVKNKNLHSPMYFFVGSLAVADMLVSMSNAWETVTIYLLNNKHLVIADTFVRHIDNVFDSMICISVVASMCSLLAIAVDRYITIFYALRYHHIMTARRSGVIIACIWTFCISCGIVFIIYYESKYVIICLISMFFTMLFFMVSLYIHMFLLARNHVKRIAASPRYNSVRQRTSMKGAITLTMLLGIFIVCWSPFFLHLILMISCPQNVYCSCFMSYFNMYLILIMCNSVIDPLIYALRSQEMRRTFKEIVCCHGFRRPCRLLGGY

| EC50 [1] [nM] | EC50 [2] [nM] | EC50 [3] [nM] | EC50 [4] [nM] | SMILES |
| --- | --- | --- | --- | --- |
| 0.6 | 0.53 | 0.14 | – | CCCC[C@H](NC(C)=O)C(=O)N[C@H]1Cn2cc(nn2)CCCC[C@@H](C(N)=O)NC(=O)[C@H](Cc2c[nH]c3ccccc23)NC(=O)[C@H](CCCNC(=N)N)NC(=O)[C@@H](Cc2ccccc2)NC(=O)[C@H](Cc2cnc[nH]2)NC1=O |
| 1.32 | 0.53 | 0.14 | 0.13 | CCCCCC[C@H](NC(=O)[C@H](Cc1c[nH]c2ccccc12)NC(=O)[C@H](CCCNC(=N)N)NC(=O)[C@@H](Cc1ccccc1)NC(=O)[C@H](Cc1cnc[nH]1)NC(=O)[C@H](CN=[N+]=[N-])NC(=O)[C@H](CCCC)NC(C)=O)C(N)=O |
| 0.21 | 0.1 | 0.051 | 0.042 | CCCC[C@H](NC(C)=O)C(=O)N[C@H]1CCCc2cn(nn2)CC[C@@H](C(N)=O)NC(=O)[C@H](Cc2c[nH]c3ccccc23)NC(=O)[C@H](CCCNC(=N)N)NC(=O)[C@@H](Cc2ccccc2)NC(=O)[C@H](Cc2cnc[nH]2)NC1=O |
| 0.63 | 0.32 | 0.14 | 0.15 | CCCC[C@H](NC(C)=O)C(=O)N[C@H]1CCc2cn(nn2)CC[C@@H](C(N)=O)NC(=O)[C@H](Cc2c[nH]c3ccccc23)NC(=O)[C@H](CCCNC(=N)N)NC(=O)[C@@H](Cc2ccccc2)NC(=O)[C@H](Cc2cnc[nH]2)NC1=O |
| 1.91 | 0.71 | 0.85 | 1.88 | CCCC[C@H](NC(C)=O)C(=O)N[C@H]1CCCn2cc(nn2)CC[C@@H](C(N)=O)NC(=O)[C@H](Cc2c[nH]c3ccccc23)NC(=O)[C@H](CCCNC(=N)N)NC(=O)[C@@H](Cc2ccccc2)NC(=O)[C@H](Cc2cnc[nH]2)NC1=O |
| 0.2 | 0.087 | – | – | CCCC[C@H](NC(C)=O)C(=O)N[C@H]1CCCCc2cn(nn2)C[C@@H](C(N)=O)NC(=O)[C@H](Cc2c[nH]c3ccccc23)NC(=O)[C@H](CCCNC(=N)N)NC(=O)[C@@H](Cc2ccccc2)NC(=O)[C@H](Cc2cnc[nH]2)NC1=O |
| 0.2 | 0.074 | 0.048 | 0.045 | CCCC[C@H](NC(C)=O)C(=O)N[C@H]1CCn2cc(nn2)CCC[C@@H](C(N)=O)NC(=O)[C@H](Cc2c[nH]c3ccccc23)NC(=O)[C@H](CCCNC(=N)N)NC(=O)[C@@H](Cc2ccccc2)NC(=O)[C@H](Cc2cnc[nH]2)NC1=O |
| 1.1 | – | 0.21 | – | CCCC[C@H](NC(C)=O)C(=O)N[C@@H](CC(=O)O)C(=O)N[C@@H](Cc1c[nH]cn1)C(=O)N[C@H](Cc1ccccc1)C(=O)N[C@@H](CCCN=C(N)N)C(=O)N[C@@H](Cc1c[nH]c2ccccc12)C(=O)N[C@@H](CCCCN)C(N)=O |
| 3.14 | 5.18 | 1.62 | 1.93 | CCCC[C@H](NC(C)=O)C(=O)N[C@H]1Cc2cn(nn2)CCCC[C@@H](C(N)=O)NC(=O)[C@H](Cc2c[nH]c3ccccc23)NC(=O)[C@H](CCCNC(=N)N)NC(=O)[C@@H](Cc2ccccc2)NC(=O)[C@H](Cc2cnc[nH]2)NC1=O |
| 3.7 | 0.85 | 0.58 | 1.76 | CCCC[C@H](NC(C)=O)C(=O)N[C@H]1CCCCn2cc(nn2)C[C@@H](C(N)=O)NC(=O)[C@H](Cc2c[nH]c3ccccc23)NC(=O)[C@H](CCCNC(=N)N)NC(=O)[C@@H](Cc2ccccc2)NC(=O)[C@H](Cc2cnc[nH]2)NC1=O (Ac-[Nle][Lys(N3)]H[dF]RW[Pra]-NH2; triazole 2-7) |
| 0.29 | 0.11 | 0.22 | 0.34 | CCCC[C@H](NC(C)=O)C(=O)N[C@H]1CCc2cn(nn2)CCC[C@@H](C(N)=O)NC(=O)[C@H](Cc2c[nH]c3ccccc23)NC(=O)[C@H](CCCNC(=N)N)NC(=O)[C@@H](Cc2ccccc2)NC(=O)[C@H](Cc2cnc[nH]2)NC1=O |
| – | – | – | 1.9 | C#CC[C@H](NC(=O)[C@H](Cc1c[nH]c2ccccc12)NC(=O)[C@H](CCCNC(=N)N)NC(=O)[C@@H](Cc1ccccc1)NC(=O)[C@H](Cc1cnc[nH]1)NC(=O)[C@H](CCCCN=[N+]=[N-])NC(=O)[C@H](CCCC)NC(C)=O)C(N)=O |
| 0.29 | 0.2 | 0.067 | 0.07 | CCCC[C@H](NC(C)=O)C(=O)N[C@H]1CCn2cc(nn2)CC[C@@H](C(N)=O)NC(=O)[C@H](Cc2c[nH]c3ccccc23)NC(=O)[C@H](CCCNC(=N)N)NC(=O)[C@@H](Cc2ccccc2)NC(=O)[C@H](Cc2cnc[nH]2)NC1=O |
